Assay results of several laboratories.
Lines come from different studies, so protocols differ.
Target: Mitogen-activated protein kinase kinase kinase 19 (MAP3K19, Homo sapiens, UniProt Q56UN5)
Residues used in one study (Q56UN5 1-1328): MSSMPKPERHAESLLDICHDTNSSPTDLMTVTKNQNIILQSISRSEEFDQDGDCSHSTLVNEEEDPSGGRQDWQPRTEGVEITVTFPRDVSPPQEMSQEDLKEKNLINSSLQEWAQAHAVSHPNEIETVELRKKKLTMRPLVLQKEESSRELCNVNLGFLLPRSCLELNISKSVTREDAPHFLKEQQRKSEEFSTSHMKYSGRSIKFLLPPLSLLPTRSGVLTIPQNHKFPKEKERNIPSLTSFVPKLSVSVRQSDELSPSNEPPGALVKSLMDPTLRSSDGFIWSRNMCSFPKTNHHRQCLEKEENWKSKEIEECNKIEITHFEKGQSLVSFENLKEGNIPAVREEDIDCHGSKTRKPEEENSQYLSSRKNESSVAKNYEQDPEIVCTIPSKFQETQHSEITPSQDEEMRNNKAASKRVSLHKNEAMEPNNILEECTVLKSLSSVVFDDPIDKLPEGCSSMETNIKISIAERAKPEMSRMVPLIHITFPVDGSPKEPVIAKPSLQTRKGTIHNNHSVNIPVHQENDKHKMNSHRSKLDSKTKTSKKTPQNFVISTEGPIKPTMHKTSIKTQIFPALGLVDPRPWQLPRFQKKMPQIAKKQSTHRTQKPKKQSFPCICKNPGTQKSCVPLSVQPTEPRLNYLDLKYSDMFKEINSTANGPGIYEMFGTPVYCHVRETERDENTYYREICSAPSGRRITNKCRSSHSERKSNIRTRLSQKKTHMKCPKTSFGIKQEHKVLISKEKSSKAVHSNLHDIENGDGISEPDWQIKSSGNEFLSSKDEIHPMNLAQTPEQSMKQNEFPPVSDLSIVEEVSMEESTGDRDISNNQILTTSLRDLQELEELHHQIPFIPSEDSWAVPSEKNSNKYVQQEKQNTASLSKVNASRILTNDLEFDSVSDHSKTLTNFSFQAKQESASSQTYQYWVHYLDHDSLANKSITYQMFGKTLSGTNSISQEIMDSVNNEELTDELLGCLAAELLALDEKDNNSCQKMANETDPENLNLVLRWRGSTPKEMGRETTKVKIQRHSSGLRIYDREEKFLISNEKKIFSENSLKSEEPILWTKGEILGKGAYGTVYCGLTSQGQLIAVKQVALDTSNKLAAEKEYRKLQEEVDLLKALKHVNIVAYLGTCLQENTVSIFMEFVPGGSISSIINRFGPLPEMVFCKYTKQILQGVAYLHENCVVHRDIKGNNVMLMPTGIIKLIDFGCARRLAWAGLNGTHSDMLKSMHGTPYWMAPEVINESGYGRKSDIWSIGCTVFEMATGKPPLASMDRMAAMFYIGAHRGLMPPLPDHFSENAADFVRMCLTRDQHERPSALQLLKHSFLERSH

| SMILES | assay | conditions | remaining binding [%] |
| --- | --- | --- | --- |
| CNC(=O)[C@@H]1CC[C@@H](n2c(-c3ccc4cnccc4c3)nc3ccc(C(=O)NCc4cccc(C(N)=O)c4)cc32)C1 | binding, competition with immobilised ligand | 1 µM | 100 |
| Cc1cnn2ncc(-c3ccnc(N(C)C)n3)c2c1 | binding | 1 µM | 75 |
| CC(=O)C1=C(C)N(c2cccc(C(F)(F)F)c2)C(=O)N[C@@H]1c1ccc(C#N)nc1 | cell-free assay, competition with immobilised ligand | 1 µM | 93 |
| CN(C)c1nccc(-c2cnc3ncccn23)n1 | binding | 1 µM | 79 |
| O=C(c1ccc(Nc2ncc(Cl)c(-c3ccc(Cl)s3)n2)cc1)N1CCC(N2CCCC2)CC1 | binding, competition with immobilised ligand | 1 µM | 0 |
| Cc1cc(-n2nc(Cc3cc(F)cc(C(F)(F)F)c3)nc2C)ccc1C(N)=O | cell-free assay, competition with immobilised ligand | 1 µM | 98 |
| CC1CCCN1c1nccc(-c2cnn3ncccc23)n1 (centres unmarked) | binding | 1 µM | 95 |
| O=C(Nc1c[nH]nc1C(=O)NC1CCNCC1)c1cc(F)cc(F)c1 | binding, competition with immobilised ligand | 1 µM | 100 |
| O=C(NCCCC1CCCCC1)c1ccc(CNC(=O)c2cnn(-c3ccccc3)c2C(F)(F)F)cc1 | cell-free assay, competition with immobilised ligand | 0.1 µM | 89 |
| CN(C)c1nccc(-c2cnn3ncccc23)n1 | binding | 1 µM | 50 |
| Nc1ncc2c(n1)-c1c([nH]c3ccc(C#CC4CC4)cc13)CCCC2 | binding, competition with immobilised ligand | 1 µM | 64 |
| O=C(NCCCN1CCOCC1)c1ccc(Nc2nccc(-c3cc4ccccc4s3)n2)cc1 | binding, competition with immobilised ligand | 1 µM | 0.1 |
| Cc1nc(C2CCN(C(=O)c3ccc(OC(F)(F)F)cc3N)CC2)c2ncc(N3CCN(C)CC3)cc2n1 | cell-free assay, competition with immobilised ligand | 1 µM | 79 |
| COc1ncc2cc3ccccc3nc2c1C#N | cell-free assay, competition with immobilised ligand | 5 µM | 81 |
| Cc1nc(N2CC[C@@H](O)C2)ncc1-c1cc(C(F)(F)F)cc2[nH]ncc12 | binding, competition with immobilised ligand | 1 µM | 67 |
| c1cncc(-c2cccc(Nc3nccc(NC4CCCCC4)n3)c2)c1 | binding, competition with immobilised ligand | 10 µM | 18 |
| N[C@H]1CCN(c2nccc(-c3cnn4ncccc34)n2)C1 | binding | 1 µM | 79 |
| Cc1cnc(Nc2ccc(C(=O)N3CCC(N4CCCC4)CC3)cc2)nc1-c1cc2ccccc2s1 | binding, competition with immobilised ligand | 1 µM | 0 |
| Cc1cc(NC(=O)c2cccc(S(F)(F)(F)(F)F)c2)cc(-n2ccn3nc(-c4cccnc4)cc23)c1 | cell-free assay, competition with immobilised ligand | 1 µM | 100 |
| CN(CCCC(F)(F)F)c1nccc(-c2cnn3ncccc23)n1 | binding | 1 µM | 95 |
